Experimental findings from ChEMBL document CHEMBL4819012, “Discovery of novel 2-aryl-3-sulfonamido-pyridines (HoAns) as microtubule polymerization inhibitors with potent antitumor activities” (Eur J Med Chem, 2021) are described below.

SMILES strings stand for the structures. Calls of active or inactive are those of the source. The rule behind the calls is not given here.

In one data set the test system is PLC-PRF-5. Kind of data set: Antiproliferative activity against human PLC-PRF-5 cells assessed as cell viability measured after 72 hrs by MTS method. The class given is functional, cell-based. The note with it: PLC-PRF-5, 72 h. A digest of the protocol:
(§1)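 Log-phase cells plated at 5×10^3–6×10^3 per well for 24 h, then given graded compound concentrations in fresh medium for 72 h, five replicate wells. Medium replaced with medium containing 10% MTS, 30 min or more at 37 °C in dark; OD 490 nm read. IC50 by nonlinear regression; mean ± SD of at least three experiments.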
For orientation: Formazan colour is commonly taken as a measure of viable cells.

Data set [1] is described as follows: Antiproliferative activity against human HCCLM3 cells assessed as cell viability measured after 72 hrs by MTS method. The class given is functional, cell-based. The conditions noted are these: HCCLM3, 72 h. A digest of the protocol:
as §1

Another data set deals with SK-BR-3. The experiment in a line: Antiproliferative activity against human SK-BR-3 cells assessed as cell viability measured after 72 hrs by MTS method. It is filed as functional, cell-based. The note with it: SK-BR-3, 72 h. A digest of the protocol: as §1
The test system of data set [2] is SW-620. Kind of data set: Antiproliferative activity against human SW-620 cells assessed as cell viability measured after 72 hrs by MTS method. It is filed as functional, cell-based. The note with it: SW-620, 72 h. A digest of the protocol:
as §1

In the next data set the test system is SW480. Kind of data set: Antiproliferative activity against human SW480 cells assessed as cell viability measured after 72 hrs by MTS method. It is filed as functional, cell-based. The note with it: SW480, 72 h. A digest of the protocol: as §1
For a further data set, the species on record is Sus scrofa. The experiment in a line: Inhibition of pig tubulin polymerization at 10 uM measured every minute for 60 mins by microplate reader method. A digest of the protocol:
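Kit assay with porcine tubulin (>97% pure) at 4 mg/mL in PIPES 80 mM, MgCl2 2 mM, EGTA 0.5 mM, pH 6.9, with GTP. Compound at 10 μM final (from 100 μM working solution) preincubated 5 min at 37 °C in a prewarmed plate before cold tubulin mix is added. A340 read every minute for 60 min at 37 °C.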

The target in data set [3] is Tubulin beta (Homo sapiens) (UniProt P68371+Q9H4B7+Q13509+P04350+Q3ZCM7+P07437+Q13885+Q9BVA1+Q9BUF5+A6NNZ2). Kind of data set: Inhibition of N,N'-Ethylenebis(iodoacetamide) binding to beta tubulin in human SW-620 cells at 20 to 40 uM preincubated for 2 hrs followed by addition of EBI and measured after 2 hrs by western blot assay. It is filed as cell-based. The conditions noted are these: dose 20-40 µM. A digest of the protocol: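 SW620 cells (5×10^5 per well) pretreated for 2 h with 10, 20 or 40 μM of test agent or DMSO, then given 100 μM EBI for 2 h. Lysed in SDS loading buffer. β-tubulin and β-tubulin–EBI adduct bands resolved by western blot probed with anti-β-tubulin.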

The test system of data set [4] is RKO. Kind of data set: Induction of cell cycle arrest in human RKO cells assessed as accumulation of cells in G2 phase at 1 uM measured after 24 hrs by PI staining based flow cytometry method (reference value: 10.79%). The class given is functional. In general terms: Flow cytometry measures light scatter and fluorescence of single cells or particles in a stream.

Data set [5] has as its system SW-620. The experiment in a line: Induction of cell cycle arrest in human SW-620 cells assessed as accumulation of cells in G1 phase at 1 uM measured after 24 hrs by PI staining based flow cytometry method (reference value: 40.06%). It is filed as functional.
For data set [6], the system named is RKO. The experiment in a line: Induction of apoptosis in human RKO cells assessed as viable cells at 1 uM measured after 24 hrs by PI/Annexin V staining based flow cytometry assay (reference value: 96.6%). The class given is functional. The conditions noted are these: read-out: Activity.
The test system of data set [7] is RKO. Kind of data set: Induction of apoptosis in human RKO cells assessed as early apoptotic cells at 1 uM measured after 24 hrs by PI/Annexin V staining based flow cytometry assay (reference value: 2.58%). It is filed as functional.
Data set [8] has as its system RKO. The experiment in a line: Induction of apoptosis in human RKO cells assessed as late apoptotic cells at 1 uM measured after 24 hrs by PI/Annexin V staining based flow cytometry assay (reference value: 0.81%). The class given is functional.
Data set [9] concerns SW-620. Kind of data set: Induction of apoptosis in human SW-620 cells assessed as viable cells at 1 uM measured after 24 hrs by PI/Annexin V staining based flow cytometry assay (reference value: 93.89%). The class given is functional. The conditions noted are these: read-out: Activity.
Data set [10] has as its system SW-620. Kind of data set: Induction of apoptosis in human SW-620 cells assessed as early apoptotic cells at 1 uM measured after 24 hrs by PI/Annexin V staining based flow cytometry assay (reference value: 2.41%). It is filed as functional.
The test system of data set [11] is SW-620. The experiment in a line: Induction of apoptosis in human SW-620 cells assessed as late apoptotic cells at 1 uM measured after 24 hrs by PI/Annexin V staining based flow cytometry assay (reference value: 3.66%). The class given is functional.
The subject of data set [12] is RKO. Kind of data set: Induction of apoptosis in human RKO cells assessed as increase in ROS levels at 0.5 uM measured after 24 hrs by DCFH-DA staining based flow cytometry method relative to control. It is filed as functional. A digest of the protocol: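 Cells at 5×10^5 per well exposed to 0.25 or 0.5 µM for 24 h, then loaded with 5 µM DCFH-DA in serum-free medium 30 min at 37 °C; washed, harvested, read by flow cytometry (ex 488/em 525 nm). ROS given as ratio of treated to control; at least three experiments.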

Data set [13] can be described thus: Toxicity against Athymic nude mouse xenografted with SW-620 cells assessed as changes in body weight at 25 mg/kg per two days, po measured after 20 days. The conditions noted are these: in vivo, 480 h, time 20 day. The class given is organism-based. A digest of the protocol: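 Nude mice given 5×10^6 SW620 cells s.c. into the right armpit; at ~100 mm³ randomized (n = 6). Dosed orally at 25 mg/kg every 2 days in DMSO:corn oil 1:9 (100 μL) for 20 days; vehicle controls dosed on the same schedule. Body weight recorded every 2 days.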

Data set [14] relates to SW-620. The experiment in a line: Induction of cell cycle arrest in human SW-620 cells assessed as accumulation of cells in G1 phase at 0.5 uM measured after 24 hrs by PI staining based flow cytometry method (reference value: 40.06%). The class given is functional.
A further data set concerns PANC-1. The experiment in a line: Induction of cell cycle arrest in human PANC-1 cells assessed as accumulation of cells in G2 phase at 0.5 uM measured after 24 hrs by PI staining based flow cytometry method (reference value: 3.63%). It is filed as functional.
The subject of data set [15] is RKO. The experiment in a line: Induction of cell cycle arrest in human RKO cells assessed as reduction in cdc2 expression at 0.5 to 1 uM measured after 24 hrs by western blot assay. It is filed as functional, cell-based. The conditions noted are these: dose 0.5-1 µM. A digest of the protocol:
(§2)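 RKO or SW620 cells (4×10^5–5×10^5 per well) exposed to 0.5 or 1 μM or DMSO for 24 h. Lysed in SDS loading buffer, boiled, run on 8–15% SDS-PAGE and moved to PVDF. Blocked in 5% milk, probed overnight at 4 °C with anti-Cdc2 or anti-cyclin B1 (1:1000), β-actin as reference. HRP secondary and ECL detection. Done at least three times.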
(In general: In western blotting, separated proteins are transferred to a membrane and probed.)

In data set [16] the test system is SW-620. The experiment in a line: Induction of apoptosis in human SW-620 cells assessed as viable cells at 0.5 uM measured after 24 hrs by PI/Annexin V staining based flow cytometry assay (reference value: 93.89%). It is filed as functional. The note with it: read-out: Activity.
Data set [17] in a line: Toxicity against Athymic nude mouse xenografted with SW-620 cells assessed as toxicity in lung at 25 mg/kg per two days, po measured after 20 days by H and E staining method. It is filed as organism-based. The note with it: in vivo, 480 h, time 20 day. A digest of the protocol: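 At the end of the 20-day oral SW620 xenograft study (25 mg/kg every 2 days, n = 6), heart, liver, spleen, lung and kidney were fixed in 4% paraformaldehyde and embedded in paraffin. 4 μm sections stained with Mayer hematoxylin 5 min and eosin-phloxine 2 min, then examined by light microscopy.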

Data set [18] has as its system SW-620. The experiment in a line: Induction of cell cycle arrest in human SW-620 cells assessed as reduction in cdc2 expression at 0.5 to 1 uM measured after 24 hrs by western blot assay. It is filed as functional, cell-based. The note with it: dose 0.5-1 µM. A digest of the protocol:
as §2

Turning to `COc1ccc(S(=O)(=O)Nc2cccnc2Nc2ccc(O)cc2)cc1` [ABT-751], the IC50 (commonly the concentration that gives 50% inhibition) in the data set on PLC-PRF-5 came out at 792 nM; in [1], 671 nM; in the data set with SK-BR-3, 143 nM; in the data set with SW-620 [2] it was 2790 nM; in the data set on SW480, 3420 nM. The inhibition result in the data set listed under Sus scrofa was “Active”. Also, in data set [3], the inhibition result was “Dose-Dependent Effect”. Moreover, the Activity was 52.8% in the data set with RKO [4]; 37.86% in the data set with SW-620 [5]; 10.16% with RKO [7]; 1.31% in the data set with RKO [8]; 8.35% with SW-620 [10]; 4.322% with SW-620 [11]. Further, the Activity result in data set [13] is recorded as “Non-Toxic”. Moreover, the viability at 1 µM turned out to be 88.4% in the data set with RKO [6] and 85.6% in the data set on SW-620 [9]. The “fold change (FC)” value in the data set with RKO [12] worked out at 2.
As to `COc1ccc(S(=O)(=O)Nc2cccnc2-c2ccc(C#N)c(F)c2)cc1`, the IC50 in data set [1] was determined as 963 nM; with SK-BR-3, 431 nM; with SW-620 [2], 673 nM; in the data set on SW480, 338 nM. Moreover, the inhibition result in the data set listed under Sus scrofa was “Active”. Further, the Activity in the data set on RKO [4] was determined as 47.76%; in the data set on SW-620 [14] it was 38.03%; in the data set with SW-620 [5] it was 8.05%; with PANC-1, 15.67%; with RKO [7] it was 36.65%; with RKO [8], 1.52%. In addition, the Activity is recorded as 10.09% in the data set with SW-620 [10], 4.26% in the data set on SW-620 [11], “Non-Toxic” in [13] and “Non-Toxic” in data set [17]. In addition, the result with RKO [15] and in the data set with SW-620 [18] was Active. Besides, the viability at 1 µM in the data set on RKO [6] was found to be 61%; in the data set with SW-620 [9], 87.3%. For the same compound, the viability at 0.5 µM with SW-620 [16] stood at 90.2%. The “fold change (FC)” value with RKO [12] is listed as 1.5.
